This is a sample that favours compounds with a hit; in the whole collection about 1.9% have one here.
Tb MetRS inh = blocks T. brucei methionyl-tRNA synthetase activity | purified T. brucei MetRS, ATP depletion, Kinase-Glo luminescence | inhibition, % at 11.9 µM | actives 0.4% (n = 360,000) | AID 624268;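 active means inhibition above a per-plate cutoff of the control wells' mean inhibition plus 3 SD, cut at about 5.5% in these data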;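 further: 0% = DMSO wells median and 100% = median of wells with control inhibitor compound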
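System: purified T. brucei MetRS enzyme / Detection: Kinase-Glo luciferase luminescence reporting remaining unconsumed ATP / Medium: HEPES buffer with MgCl2, KCl, DTT, spermine, BSA, pyrophosphatase / Replication: singlicate, one well per compound / Evaluation: percent inhibition relative to median high and low control wells / Schedule: 2 h aminoacylation at 25 °C after 15 min preincubation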
PLC-beta3 inh = blocks human PLC-beta3 enzyme activity. Q01970. inhibition, % at 12.2 µM. Purified PLC-beta3, fluorogenic substrate, fluorescence. actives 0.18% (n = 370,000); in the data active means inhibition above about 11%;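 further: 0% = median of compound wells on plate and 100% = full blocker control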
PLCg1 inh = PLC-gamma1 (human) inhibition, primary screen; P19174; actives 0.84% (n = 370,000); inhibition, % at 12.2 µM; purified PLC-gamma1, fluorogenic substrate, fluorescence; AID 720700; in the data active means inhibition above about 9.5%
sPLA2-III inh = Inhibits HGIII-sPLA2 liposome hydrolysis, primary screen. Q9NZ20. QFRET BODIPY PC-A2 liposome hydrolysis, fluorescence. inhibition, % at 12.2 µM. actives 0.56% (n = 370,000). AID 743126;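 active means inhibition above mean plus 3 SD of compounds lying within the high and low control bounds, cut at about 19% in these data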;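 further: 0% = median of test compound wells and 100% = no enzyme DMSO wells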
Tb MetRS conf = confirmation of Trypanosoma brucei MetRS inhibitors; T. brucei MetRS enzyme, luminescence (ATP depletion); actives 93% (n = 1,400); shares compounds with Tb MetRS inh; inhibition, % at 11.9 µM; AID 624412; in the data active means inhibition above about 7%
Jurkat tox = Jurkat T cell cytotoxicity for MetRS hits; shares compounds with Tb MetRS inh; AID 624413; actives 12% (n = 1,400); Jurkat cells viability, ATP luminescence; inhibition, % at 8.3 µM; in the data active means inhibition above about 15%;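 further: 0% = vehicle and 100% = reference inhibitor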
Tb MetRS inh FP = orthogonal test for Trypanosoma brucei MetRS inhibitors; shares compounds with Tb MetRS inh; purified T. brucei MetRS, fluorescence polarization; inhibition, % at 11.9 µM; actives 44% (n = 1,400); AID 651607; in the data active means inhibition above about 17%;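 further: 0% = vehicle wells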
Starred values were filed as active, the others as inactive.

Results for CN(C(=O)[C@@H](C1CC1)[C@@H](O)c1ccc(Cl)cc1)c1ccccc1 ?
PLC-beta3 inh: 2.6; PLCg1 inh: 3.3; sPLA2-III inh: -6.3

What do the screens show for `COc1ccc(-c2cc(=O)[nH][nH]2)cc1`?
Tb MetRS inh: 0.5; PLC-beta3 inh: -1.1; PLCg1 inh: 0.8; sPLA2-III inh: -41.6

What do the screens show for `Cn1cnc2cc(NCc3ccc(Cl)cc3)ccc21`?
Tb MetRS inh: 7.2*; PLC-beta3 inh: -51.4; PLCg1 inh: -32.0; sPLA2-III inh: 5.9; Tb MetRS conf: 16.3*; Jurkat tox: 1.2; Tb MetRS inh FP: 1.5

What do the screens show for `O=C(Cn1cnc(S(=O)(=O)N2CCCC2)c1)Nc1cccc(Br)c1`?
Tb MetRS inh: 14.4*; PLC-beta3 inh: -8.9; PLCg1 inh: -1.6; sPLA2-III inh: -5.6; Tb MetRS conf: 36.2*; Jurkat tox: 1.0; Tb MetRS inh FP: 15.2

Results for O=C(Cc1ccc(Cl)cc1)Nc1cc(S(=O)(=O)N2CCOCC2)ccc1N1CCCC1 ?
Tb MetRS inh: 38.6*; PLC-beta3 inh: -0.1; PLCg1 inh: -0.1; sPLA2-III inh: -10.1; Tb MetRS conf: 52.3*; Jurkat tox: -1.4; Tb MetRS inh FP: 27.6*

What do the screens show for `O=C(NCc1nc2ccccc2[nH]1)C1=C[C@H](C2CC2)C[C@H](OCc2ccc(CO)cc2)O1`?
Tb MetRS inh: 50.5*; PLC-beta3 inh: -2.5; PLCg1 inh: 0.1; sPLA2-III inh: -16.9; Tb MetRS conf: 83.0*; Jurkat tox: -1.0; Tb MetRS inh FP: 55.7*

What do the screens show for `CCCn1c(N2CCN(C)CC2)nc2c1c(=O)[nH]c(=O)n2C`?
Tb MetRS inh: -1.2; PLC-beta3 inh: 3.9; PLCg1 inh: 3.4; sPLA2-III inh: 9.2

Results for O=C(CNC(=O)C1COc2ccccc2O1)N/N=C/c1ccc(O)cc1O (stereo not given) ?
Tb MetRS inh: 11.7*; PLC-beta3 inh: -6.2; PLCg1 inh: -9.4; sPLA2-III inh: -18.6; Tb MetRS conf: 35.7*; Jurkat tox: 51.9*; Tb MetRS inh FP: 17.5*

How did Cc1cc(C)n(CCC(=O)N/N=C/c2c(O)ccc3ccccc23)n1 do in these assays?
Tb MetRS inh: 6.5*; PLC-beta3 inh: -13.8; PLCg1 inh: -10.2; sPLA2-III inh: 7.7; Tb MetRS conf: 13.9*; Jurkat tox: 86.8*; Tb MetRS inh FP: 10.7

How did O=C([C@@H]1C[C@H]1c1ccccc1)N1CC[C@H]2[C@H](CCCN2Cc2ccccc2)C1 do in these assays?
PLC-beta3 inh: -0.3; PLCg1 inh: 0.3; sPLA2-III inh: -4.5

How did CCN1CCCCC(NC(=O)c2ccc(C)cc2)C1=O (stereo not given) do in these assays?
PLC-beta3 inh: 1.5; PLCg1 inh: 9.4; sPLA2-III inh: 3.4

Results for CN(CC(=O)Nc1cccc(F)c1)C(=O)c1ccc(-n2cncn2)c([N+](=O)[O-])c1 ?
Tb MetRS inh: 51.2*; PLC-beta3 inh: -6.8; PLCg1 inh: -2.8; sPLA2-III inh: 4.9; Tb MetRS conf: 83.5*; Jurkat tox: 0.2; Tb MetRS inh FP: 50.7*

Results for Cc1nc2[nH]c(=S)[nH]c(=O)c2nc1C ?
Tb MetRS inh: -0.3; PLC-beta3 inh: -108.5; PLCg1 inh: -85.0; sPLA2-III inh: -3.5

How did COc1ccc(N(CC(=O)Nc2ccccc2OC)S(=O)(=O)c2ccccc2)cc1Cl do in these assays?
Tb MetRS inh: -0.1; PLC-beta3 inh: -8.5; PLCg1 inh: 0.6; sPLA2-III inh: -20.8

What do the screens show for `Cc1[nH]c2ccccc2c1CC(=O)Nc1ccc(Nc2cccnc2)c(-c2cc(F)cc(F)c2)c1`?
PLC-beta3 inh: -33.5; PLCg1 inh: -18.9; sPLA2-III inh: -21.4

Results for C[C@H](O)[C@@H]1C(=O)N2CCc3c([nH]c4c(-c5ccccc5)cccc34)[C@@H]2C[C@@H]1N(C)CC1CCCCC1 ?
PLC-beta3 inh: -107.2; PLCg1 inh: -81.5; sPLA2-III inh: -3.1

Results for O=C1CCC[C@H]2C[C@H](NCc3cccs3)CC[C@]23CCCN13 ?
PLC-beta3 inh: 1.8; PLCg1 inh: 2.0; sPLA2-III inh: 2.0

How did COc1ccc(/C(C)=N/OCC(=O)Nc2nc3ccccc3s2)cc1OC do in these assays?
Tb MetRS inh: 0.3; PLC-beta3 inh: -9.3; PLCg1 inh: -4.3; sPLA2-III inh: -21.4

What do the screens show for `O=c1c2[nH]c3ccccc3c2ncn1CCC1=CCCCC1`?
Tb MetRS inh: 0.2; PLC-beta3 inh: 0.0; PLCg1 inh: -1.0; sPLA2-III inh: -2.7

What do the screens show for `CN(CC(=O)Nc1ccc(Cl)c(C(F)(F)F)c1)C(=O)C1CCC1`?
Tb MetRS inh: 0.1; PLC-beta3 inh: -0.1; PLCg1 inh: -27.6; sPLA2-III inh: 5.2

Results for COc1ccc(OCCn2c(N)nc3ccccc32)cc1 ?
Tb MetRS inh: 38.6*; PLC-beta3 inh: -1.1; PLCg1 inh: -3.8; sPLA2-III inh: -3.6; Tb MetRS conf: 62.2*; Jurkat tox: -0.1; Tb MetRS inh FP: 31.9*

What do the screens show for `O=C(NCc1cccc(Cl)c1)NCc1cccc(Cl)c1`?
Tb MetRS inh: 6.2*; PLC-beta3 inh: 3.0; PLCg1 inh: 0.2; sPLA2-III inh: 10.7; Tb MetRS conf: 9.3*; Jurkat tox: 9.4; Tb MetRS inh FP: 8.1

How did COc1ccc(-n2c(SCC(=O)N3CCCCC3C)nnc2-c2ccncc2)cc1 (stereo not given) do in these assays?
PLC-beta3 inh: 1.2; PLCg1 inh: -1.6; sPLA2-III inh: 2.3

How did CC1CCN(C(=O)COC(=O)COc2ccccc2C#N)CC1 do in these assays?
Tb MetRS inh: 0.8; PLC-beta3 inh: -3.3; PLCg1 inh: 1.4; sPLA2-III inh: 10.5

How did COc1cccc(-n2c(SCC(N)=O)nnc2-c2c[nH]c3ccccc23)c1 do in these assays?
Tb MetRS inh: 11.4*; PLC-beta3 inh: 1.2; PLCg1 inh: 9.2; sPLA2-III inh: 18.2

How did O=c1c2c([nH]c3ccc(Br)cc13)CCCC2 do in these assays?
Tb MetRS inh: 14.3*; PLC-beta3 inh: -24.7; PLCg1 inh: -16.5; sPLA2-III inh: -1.1; Tb MetRS conf: 27.1*; Jurkat tox: 5.0; Tb MetRS inh FP: 14.0

Source: PubChem BioAssay
